Test results as given in ChEMBL document CHEMBL1138890, “Development of N-2,4-pyrimidine-N-phenyl-N'-alkyl ureas as orally active inhibitors of tumor necrosis factor alpha (TNF-alpha) synthesis. Part 2” (Bioorg Med Chem Lett, 2006).
In brackets after ≈: the same amount, converted by molar mass.

Columns and labels:
THP-1 [1] = assay: Inhibition of LPS-stimulated TNFalpha production in human THP1 cells; type: functional, cell-based
[2] = Solubility in Sprague-Dawley rat; type: ADME, organism-based
[3] = Half life in Sprague-Dawley rat; type: ADME, organism-based; conditions: in vivo
[4] = Metabolism measured as percent loss of compound in Sprague-Dawley rat hepatocytes after 4 hrs; type: ADME, cell-based, Hepatocyte; conditions: read-out: Activity
In short: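 Compound incubated with plated Sprague–Dawley rat hepatocytes for 4 h. Metabolism expressed as percent loss of parent compound.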

[5] = Bioavailability in Sprague-Dawley rat; type: ADME, organism-based; conditions: in vivo
[6] = Bioavailability in po dosed Sprague-Dawley rat; type: ADME, organism-based; conditions: in vivo
Rattus norvegicus = assay: Reduction in severity of cartilage damage in Sprague-Dawley rat at 25 mg/kg; type: functional; set-up: scale not given: the % may be the effect or the level left
In short: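 Osteoarthritis was induced in male Sprague–Dawley rats (200–225 g) under anesthesia by injecting 20 µL of 10 mg/mL monosodium iodoacetate into the patellar ligament region of the left knee, flexed 90°. Groups of 15 were dosed BID (about every 12 h) for 7 days with 25 mg/kg compound or vehicle (2.5 mL/kg). On day 22 the left joint was fixed in 10% formalin for 24–48 h and the tibial cartilage surface imaged. Damage severity was compared with vehicle (P < 0.05).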

THP-1 [7] = assay: Inhibition of LPS-stimulated TNFalpha production in human THP1 cells at 10 uM; type: functional

For `O=C(NCc1ccccc1Cl)N(c1ccc(F)cc1)c1ccnc(NC2CCOCC2)n1`, the IC50 (THP-1 [1]) was 0.016 µM.

In the case of `COC[C@H](C)Nc1nccc(N(C(=O)NCc2ccc(Cl)c(Cl)c2)c2ccc(OC)cc2)n1`, the IC50 (THP-1 [1]) is reported as 2.07 µM.

For `COc1ccc(N(C(=O)NCc2ccccc2Cl)c2ccnc(N[C@@H](C)C(C)(C)O)n2)cc1`, the IC50 (THP-1 [1]) was 0.009 µM, the solubility [2] was < 10 µg/mL and the half-life [3] was 1.9 h. The metabolised at 4 h [4] was 32% and the bioavailability [5] was 1.9%.

In the case of `CCNC(=O)N(c1ccc(OC)cc1)c1ccnc(NC(C)C)n1`, the IC50 (THP-1 [1]) is reported as 0.08 µM.

With `CCNC(=O)N(c1ccc(OCC)cc1)c1ccnc(N[C@@H](C)COC)n1` the IC50 (THP-1 [1]) was 0.276 µM.

`CC(C)Nc1nccc(N(C(=O)NCC2CCN(C(=O)OC(C)(C)C)CC2)c2ccc(F)cc2)n1` showed an IC50 (THP-1 [1]) of 1.16 µM.

Compound `COC[C@H](C)Nc1nccc(N(C(=O)NCc2ccccc2Cl)c2ccc(F)cc2)n1` has an IC50 (THP-1 [1]) of 0.236 µM.

With `CC(C)Nc1nccc(N(C(=O)NCCN2CCN(C(=O)OC(C)(C)C)CC2)c2ccc(F)cc2)n1` the IC50 (THP-1 [1]) was 0.277 µM.

Compound `COC[C@H](C)Nc1nccc(N(C(=O)NC2CCCCC2)c2ccc(OC)cc2)n1` has an IC50 (THP-1 [1]) of 0.467 µM.

`CC(C)Nc1nccc(N(C(=O)NCc2ccccn2)c2ccc(F)cc2)n1` showed an IC50 (THP-1 [1]) of 0.03 µM.

With `COC[C@H](C)Nc1nccc(N(C(=O)NCc2ccccc2Cl)c2ccc(OC)cc2)n1` the IC50 (THP-1 [1]) was 0.148 µM.

Work on `COC[C@H](C)Nc1nccc(N(C(=O)NCc2ccc(Cl)cc2Cl)c2ccc(OC)cc2)n1` yielded an IC50 (THP-1 [1]) of 0.611 µM.

Work on `CCOc1ccc(N(C(=O)NCc2ccccc2Cl)c2ccnc(N[C@@H](C)COC)n2)cc1` yielded an IC50 (THP-1 [1]) of 0.056 µM.

`COc1ccc(N(C(=O)NCc2ccccc2Cl)c2ccnc(NC(C)C)n2)cc1` showed an IC50 (THP-1 [1]) of 0.016 µM.

For `CCNC(=O)N(c1ccc(OC)cc1)c1ccnc(N[C@@H](C)COC)n1`, the IC50 (THP-1 [1]) was 0.819 µM.

For `CC(C)NC(=O)N(c1ccc(F)cc1)c1ccnc(NC(C)C)n1`, the IC50 (THP-1 [1]) was 0.074 µM.

For `CCNC(=O)N(c1ccc(OC)cc1)c1ccnc(N[C@@H](C)C(C)(C)O)n1`, the bioavailability [6] was 15%, the IC50 (THP-1 [1]) was 0.028 µM and the solubility [2] was 240 µg/mL (≈ 643 µM). It also gave a metabolised at 4 h [4] of 32% and an Activity (Rattus norvegicus) of 24%.

For `CCNC(=O)N(c1ccc(F)cc1)c1ccnc(NC2CCOCC2)n1`, the IC50 (THP-1 [1]) was 0.086 µM, the solubility [2] was 25 µg/mL (≈ 69.6 µM) and the half-life [3] was 0.46 h. It also gave a metabolised at 4 h [4] of 16%, an Activity (Rattus norvegicus) of 16% and a bioavailability [5] of 13.2%.

In the case of `CC(C)Nc1nccc(N(C(=O)NCc2ccncc2)c2ccc(F)cc2)n1`, the IC50 (THP-1 [1]) is reported as 0.004 µM.

`CN(C)c1nccc(N(C(=O)NCc2ccccc2Cl)c2ccc(F)cc2)n1` showed an inhibition at 10 µM (THP-1 [7]) of 35%.

For `O=C(NCc1ccccc1Cl)N(c1ccc(F)cc1)c1ccnc(Nc2c(F)cccc2F)n1`, the inhibition at 10 µM (THP-1 [7]) was 25%.

`CCCCNC(=O)N(c1ccc(OC)cc1)c1ccnc(N[C@@H](C)COC)n1` showed an IC50 (THP-1 [1]) of 0.324 µM.

For `COc1ccc(N(C(=O)NCc2ccccc2C)c2ccnc(N[C@@H](C)C(C)(C)O)n2)cc1`, the IC50 (THP-1 [1]) was 0.037 µM.

With `COc1ccc(N(C(=O)NCc2ccccc2OC)c2ccnc(N[C@@H](C)C(C)(C)O)n2)cc1` the IC50 (THP-1 [1]) was 0.015 µM.

With `CNc1nccc(N(C(=O)NCc2ccccc2Cl)c2ccc(OC)cc2)n1` the inhibition at 10 µM (THP-1 [7]) was 3%.

With `C[C@H](Nc1nccc(N(C(=O)NCc2ccccc2Cl)c2ccc(F)cc2)n1)C(C)(C)O` the IC50 (THP-1 [1]) was 0.014 µM.

For `CC(C)Nc1nccc(N(C(=O)NCC2CCNCC2)c2ccc(F)cc2)n1`, the IC50 (THP-1 [1]) was 0.016 µM.

`CC(C)Nc1nccc(N(C(=O)NCCN2CCNCC2)c2ccc(F)cc2)n1` gave an IC50 (THP-1 [1]) of 0.119 µM.
